Several values for one entry are separate records, joined by “and”; a condition that tells them apart may be missing. Identical values can stand only once.
Columns and labels:
[1] = In vitro Cytotoxic concentration in mock-infected A3.01 cells.; type: functional, Homo sapiens
In short: (§1)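 Toxicity was read on mock-infected A3.01, H9 or PBL cells handled alongside the infected ones (3 h mock infection, wash). Compounds were 3-fold serially diluted (AZT 5-fold). Incubation lasted 7 days, with medium and compound changed on day 4. Cytotoxicity was graded by eye from cell morphology and death. […] Single determination.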

[2] = In vitro Cytotoxic concentration in mock-infected A3.01 cells - 100% toxicity.; type: functional, Homo sapiens; in short: as §1
[3] = Selectivity index is defined as CC25(A3.01 cells) / IC50(A3.01 cells); type: functional
In short: (§2)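 Selectivity index = CC25/IC50 within each line (A3.01, H9 or PBL). CC25 came from visual grading of mock-infected cells after 7 days. IC50 came from reverse transcriptase activity in infected-cell supernatants after 7 days, with medium and compound changed on day 4.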

[4] = In vitro Cytotoxic concentration which reduced HIV-1 LAV infected peripheral blood lymphocytes by 50 percent; type: functional
In short: (§3)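 Cells (A3.01, H9 or PBL) infected with HIV-1 LAV for 3 h at 37 °C in 5% CO2, then washed free of unadsorbed virus. Test compounds were serially diluted 3-fold and AZT 5-fold. Cultures ran 7 days, with medium and compound renewed on day 4. Reverse transcriptase activity in supernatants gave virus levels. IC50 = concentration cutting virus by 50% versus control cultures. Single determination.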

[5] = test system: MT2; assay: In vitro Cytotoxic concentration which reduced HIV-1 LAV infected MT-2 cells by 25 percent; type: functional, Homo sapiens
In short: (§4)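 MT-2 cells were mock-infected for 3 h at 37 °C in 5% CO2, then washed. Compound was added as serial dilutions (3-fold; AZT 5-fold) and incubated 4 days. Cytotoxicity was counted by trypan blue dye exclusion on a hemocytometer. […] Single determination.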

[6] = Selectivity index is defined as CC25(PBLcells) / […]; type: functional; in short: as §2
[7] = test system: MT2; assay: In vitro Cytotoxic concentration which reduced HIV-1 LAV infected MT-2 cells by 50 percent; type: functional, cell-based; conditions: Homo sapiens
In short: (§5)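 MT-2 cells were infected for 3 h at 37 °C in 5% CO2 with HIV-1 LAV or with clinical isolates G762-3, H112-2 (pre-AZT) or G691-2, G910-6p2 (post-AZT), then washed. Serial compound dilutions (3-fold; AZT 5-fold) followed, with 4-day incubation. Virus was measured as p24 core antigen by kit. IC50 = 50% reduction versus control cultures. Single determination.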

[8] = Selectivity index is defined as CC25(MT2 cells) / […]; type: functional
In short: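 Selectivity index = CC25/IC50 in MT-2 cells. CC25 came from trypan blue exclusion on mock-infected cells after 4 days. IC50 came from the 50% reduction in p24 antigen in HIV-1 LAV-infected cultures after 4 days.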

[9] = test system: H9; assay: In vitro Cytotoxic concentration which destroyed HIV-1 LAV infected H9 cells completely; type: functional, Homo sapiens; in short: as §1
[10] = test system: H9; assay: In vitro Cytotoxic concentration which reduced HIV-1 LAV infected H9 cells by 25 percent; type: functional, Homo sapiens; in short: as §1
[11] = test system: MT2; assay: In vitro Cytotoxic concentration which reduced G 762-3(pre-AZT) infected MT-2 cells by 50 percent; type: functional, cell-based; conditions: Homo sapiens; in short: as §5
[12] = In vitro Cytotoxic concentration which reduced HIV-1 LAV infected peripheral blood lymphocytes (PBL) by 25 percent; type: functional; in short: as §1
[13] = test system: H9; assay: In vitro Cytotoxic concentration which reduced HIV-1 LAV infected H9 cells by 50 percent; type: functional, cell-based; conditions: Homo sapiens; in short: as §3
[14] = test system: MT2; assay: In vitro Cytotoxic concentration which reduced H 112-2(pre-AZT) infected MT-2 cells by 50 percent; type: functional, cell-based; conditions: Homo sapiens; in short: as §5
[15] = test system: MT2; assay: (§6) In vitro Cytotoxic concentration which destroyed HIV-1 LAV infected peripheral blood lymphocytes (PBL) completely; type: functional, Homo sapiens; in short: as §1
[16] = test system: MT2; assay: In vitro Cytotoxic concentration which destroyed HIV-1 LAV infected MT-2 cells completely; type: functional, Homo sapiens; in short: as §4
[17] = test system: MT2; assay: In vitro Cytotoxic concentration which reduced G 691-2(post-AZT) infected MT-2 cells by 50 percent; type: functional, cell-based; conditions: Homo sapiens; in short: as §5
[18] = test system: MT2; assay: In vitro Cytotoxic concentration which reduced G 910-6p2 (post-AZT) infected MT-2 cells by 50 percent; type: functional, cell-based; conditions: Homo sapiens; in short: as §5
[19] = Selectivity index is defined as CC25(H9 cells) / […]; type: functional; in short: as §2
[20] = In vitro cytotoxic concentration for mock-infected CD4+ T cells at which 25% cells were destroyed; type: functional, T-cell; in short: as §1
[21] = Selectivity index is defined as CC25(A3.01 cells) / IC50(A3.01 cells); selectivity Index = CC25/IC50; type: functional; in short: as §2
[22] = In vitro cytotoxic concentration for mock-infected cells at which complete destruction of cells was observed; type: functional; in short: as §1
[23] = as §6; type: functional; in short: as §1

SMILES | CC25 [1] [µM] | CC100 [2] | Selectivity index [3] | other results
CO[C@]1(CO)O[C@@H](n2cc(C)c(=O)[nH]c2=O)C[C@@H]1O | >200 | >200 µM | >23.6 | –
[N-]=[N+]=N[C@]1(CO)O[C@@H](n2ccc(N)nc2=O)C[C@@H]1O | 0.21 | 1.9 µM | 53 | –
Cc1cn([C@H]2C[C@H](O)[C@](CO)(N=[N+]=[N-])O2)c(=O)[nH]c1=O | – | 200 µM and >200 µM | 800 | IC50 [4]: 0.02 µM; CC25 [5]: 56 µM; Selectivity index [6]: 125; IC50 [7]: 0.4 µM; Selectivity index [8]: 140; CC100 [9]: 667 µM; CC25 [10]: 25 µM; IC50 [11]: 0.43 µM; CC25 [12]: 2.5 µM; IC50 [13]: 0.4 µM; IC50 [14]: 0.4 µM; CC100 [15]: >200 µM; CC100 [16]: >500 µM; IC50 [17]: 0.34 µM; IC50 [18]: 0.52 µM; Selectivity index [19]: 625
CO[C@]1(CO)O[C@@H](n2cnc3c(O)nc(N)nc32)C[C@@H]1O | – | – | – | CC25 [20]: 22 µM; Selectivity index [21]: 220; CC100 [22]: 67 µM
COC1(CO)OC(n2cc(C)c(=O)[nH]c2=O)CC1F (configuration not stated) | 400 | >400 µM | 125 | –
CO[C@]1(CO)O[C@@H](n2cnc3c(N)ncnc32)C[C@@H]1O | 1000 | >1000 µM | 64.5 | –
[N-]=[N+]=N[C@]1(CO)O[C@@H](n2cnc3c(N)ncnc32)C[C@@H]1O | 50 | >50 µM | 385 | –
Cc1cn([C@H]2CC[C@](CO)(N=[N+]=[N-])O2)c(=O)[nH]c1=O | 22 | 200 µM | – | –
[N-]=[N+]=N[C@]1(CO)O[C@@H](n2cc(Cl)c(=O)[nH]c2=O)C[C@@H]1O | 1000 | >1000 µM | 17900 | –
[N-]=[N+]=N[C@]1(CO)O[C@@H](N2C=NC3C(=O)N=CN=C32)C[C@@H]1O (some centres not stated) | <22 | 200 µM | <34 | –
[N-]=[N+]=N[C@]1(CO)O[C@@H](n2ccc(=O)[nH]c2=O)C[C@@H]1O | 200 | >200 µM | 250 | –
Cc1cn(C2C=CC(CO)(N=[N+]=[N-])O2)c(=O)[nH]c1=O (configuration not stated) | 2.5 | 7.4 µM | – | –
Cc1cn([C@H]2C[C@H](N=[N+]=[N-])[C@@H](CO)O2)c(=O)[nH]c1=O [ZIDOVUDINE] | 825 | 3300 µM | – | IC50 [4]: 0.08 µM; CC25 [5]: 56 µM; IC50 [7]: 0.16 µM; CC100 [9]: 1200 µM; CC25 [10]: 44 µM; IC50 [11]: 0.22 µM; CC25 [12]: 4 µM; IC50 [13]: 0.03 µM; IC50 [14]: 0.2 µM; CC100 [16]: >500 µM; IC50 [17]: 10 µM; CC100 [23]: >500 µM; IC50 [18]: 31 µM
CO[C@H]1C[C@H](n2cc(C)c(=O)[nH]c2=O)O[C@@]1(CO)N=[N+]=[N-] | >200 | >200 µM | >9.8 | –
Cc1cn([C@H]2CC[C@@](CO)(N=[N+]=[N-])O2)c(=O)[nH]c1=O | 11.1 | 33.3 µM | – | –
[N-]=[N+]=N[C@]1(CO)O[C@@H](n2ccc(N)nc2=O)[C@H](O)[C@@H]1O [4'-AZIDOCYTIDINE] | 8.2 | 74.1 µM | – | –
[N-]=[N+]=N[C@]1(CO)O[C@@H](n2ccc(=O)[nH]c2=O)[C@H](O)[C@@H]1O | >200 | >200 µM | >2.74 | –
[N-]=[N+]=N[C@]1(CO)O[C@@H](N2C=NC3C(=O)N=C(N)N=C32)C[C@@H]1O (some centres not stated) | 0.21 | 1.9 µM | 70 | –

Source: ChEMBL document CHEMBL1125438, “Synthesis and anti-HIV activity of 4'-azido- and 4'-methoxynucleosides” (J Med Chem, 1992)
